Results reported in publication PMC12082725 (Journal of Enzyme Inhibition and Medicinal Chemistry, 2025).
Like-named read-outs stand apart in the source and are kept apart here.

Tests used:
[1] = target: SARS-CoV-2 NP-RNA interaction (Severe acute respiratory syndrome coronavirus 2, UniProt P0DTC9); experiment: biochemical; type: biochemical; conditions: for inhibition rate of the NP-RNA interaction: compound at 50 μM
SARS-CoV-2 NP = SARS-CoV-2 NP (Severe acute respiratory syndrome coronavirus 2, UniProt P0DTC9); experiment: BLI binding of compounds to full-length NP
Procedure, shortened: (§1)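 Target was recombinant E. coli-expressed SARS-CoV-2 NP, either CTD or full-length (1–419). Protein at 0.39 mg/ml was biotinylated for 30 min at RT, then loaded at 100 μg/ml onto streptavidin sensors for 20 min. After a 60 s baseline, increasing test compound concentrations gave 120 s association and 300 s dissociation. Run in PBS/0.01% Tween-20 at 30 °C; double-reference subtracted; KD from a global 1:1 Langmuir fit.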

SARS-CoV-2 NP CTD = SARS-CoV-2 NP CTD (Severe acute respiratory syndrome coronavirus 2, UniProt P0DTC9); experiment: BLI binding of compounds to NP CTD
Procedure, shortened: as §1

SARS-CoV-2 NP NTD = SARS-CoV-2 NP NTD (Severe acute respiratory syndrome coronavirus 2, UniProt P0DTC9); experiment: BLI binding of compounds to NP NTD; conditions: NP NTD (residues 44 to 174)
[2] = target: RNA-induced LLPS of the NP (Severe acute respiratory syndrome coronavirus 2, UniProt P0DTC9); type: biochemical, SARS-CoV-2
NP NTD = conditions: read-out: Kd, NP NTD; via bio-layer interferometry assay; ref [28]; cited from earlier work

COc1ccc(CC(C)NCC(O)c2ccc(O)c(NC=O)c2)cc1 (centres unmarked) [formoterol]
inhibitory effect on NP-RNA interaction (in words) ([1]; HTRF, 50 μM): neither compound affected

CC(C)[N+]1(C)[C@@H]2CC[C@H]1C[C@@H](OC(=O)C(CO)c1ccccc1)C2 (some centres unmarked) [ipratropium bromide]
inhibitory effect on NP-RNA interaction (in words) ([1]; HTRF, 50 μM): neither compound affected

COc1ccc2cc([C@H](C)C(=O)O)ccc2c1 [naproxen]
inhibitory effect on NP-RNA interaction (in words) [1]: did not inhibit

O=C(O)c1cc(O)c2c(c1)[C@H]([C@H]1c3cc(C(=O)O)cc(O)c3C(=O)c3c(O[C@@H]4O[C@H](CO)[C@@H](O)[C@H](O)[C@H]4O)cccc31)c1cccc(O[C@@H]3O[C@H](CO)[C@@H](O)[C@H](O)[C@H]3O)c1C2=O [sennoside A]
IC50 [1]: 3.17 ± 0.39 µM | inhibition rate of the NP-RNA interaction ([1]; HTRF): exceeding 98% | Kd (SARS-CoV-2 NP): 0.962 ± 0.019 µM | Kd (SARS-CoV-2 NP CTD): 1.82 ± 0.03 µM | binding to NP NTD (SARS-CoV-2 NP NTD): neither sennoside A nor sennoside B bound | inhibition of RNA-induced LLPS of the NP [2]: relatively weaker activity

O=C(O)c1cc(O)c2c(c1)[C@@H]([C@H]1c3cc(C(=O)O)cc(O)c3C(=O)c3c(O[C@@H]4O[C@H](CO)[C@@H](O)[C@H](O)[C@H]4O)cccc31)c1cccc(O[C@@H]3O[C@H](CO)[C@@H](O)[C@H](O)[C@H]3O)c1C2=O [sennoside B]
IC50 [1]: 1.05 ± 0.23 µM | inhibition rate of the NP-RNA interaction ([1]; HTRF): exceeding 98% | Kd (SARS-CoV-2 NP): 0.765 ± 0.012 µM | Kd (SARS-CoV-2 NP CTD): 0.529 ± 0.016 µM | binding to NP NTD (SARS-CoV-2 NP NTD): neither sennoside A nor sennoside B bound | inhibition of RNA-induced LLPS of the NP [2]: significantly inhibited

Cc1ccc(C(=O)Nc2ccc(S(=O)(=O)O)c3cc(S(=O)(=O)O)cc(S(=O)(=O)O)c23)cc1NC(=O)c1cccc(NC(=O)Nc2cccc(C(=O)Nc3cc(C(=O)Nc4ccc(S(=O)(=O)O)c5cc(S(=O)(=O)O)cc(S(=O)(=O)O)c45)ccc3C)c2)c1 [suramin]
Kd (NP NTD): 2.74 µM

CCOC(=O)c1c(CSc2ccccc2)n(C)c2cc(Br)c(O)c(CN(C)C)c12 [umifenovir]
inhibitory effect on NP-RNA interaction (in words) ([1]; HTRF, 50 μM): no inhibitory effect
